According to ChEMBL document CHEMBL1153591, “Exploring bis-(indolyl)methane moiety as an alternative and innovative CAP group in the design of histone deacetylase (HDAC) inhibitors” (Bioorg Med Chem Lett, 2009):

Experiments:
NCI-H460 = experiment: Cytotoxicity against human H460 cells after 24 hrs by sulforhodamine B assay; assay type: functional, cell-based; details: NCI-H460, 24 h
HCT-116 = experiment: Cytotoxicity against human HCT116 cells after 24 hrs by sulforhodamine B assay; assay type: functional, cell-based; details: HCT-116, 24 h
Histone deacetylase 1 = Histone deacetylase 1 (Homo sapiens, UniProt Q13547); experiment: Inhibition of human HDAC1 by fluorimetry
Sequence of Histone deacetylase 1 (Q13547 whole entry, the tested form may be a part, canonical isoform): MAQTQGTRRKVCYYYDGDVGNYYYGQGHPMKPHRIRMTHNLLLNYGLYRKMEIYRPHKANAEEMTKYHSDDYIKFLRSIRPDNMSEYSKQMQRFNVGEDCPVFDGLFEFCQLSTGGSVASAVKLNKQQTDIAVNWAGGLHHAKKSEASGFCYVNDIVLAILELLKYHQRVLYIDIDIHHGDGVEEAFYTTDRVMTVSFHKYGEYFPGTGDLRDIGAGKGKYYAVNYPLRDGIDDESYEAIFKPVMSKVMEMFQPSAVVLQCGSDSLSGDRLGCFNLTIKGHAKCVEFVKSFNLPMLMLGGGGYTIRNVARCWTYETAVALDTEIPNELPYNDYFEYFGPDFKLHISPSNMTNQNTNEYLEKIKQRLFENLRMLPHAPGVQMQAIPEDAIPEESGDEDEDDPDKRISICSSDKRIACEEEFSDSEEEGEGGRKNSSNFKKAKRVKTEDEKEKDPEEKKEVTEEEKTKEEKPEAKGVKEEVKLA
Summary of the method: (§1)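 Each purified single HDAC isoform incubated with fluorogenic substrate, a p53 fragment (residues […], Arg-His-Lys-Lys(Ac)) carrying an ε-acetylated lysine; deacetylation releases fluorophore, read by fluorimeter. Compounds tested as 10 doses, 1:3 serial dilution starting from 50 µM solution. IC50 from dose-response inhibition curves; trichostatin A as reference compound.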

Histone deacetylase 2 = Histone deacetylase 2 (Homo sapiens, UniProt Q92769); experiment: Inhibition of human HDAC2 by fluorimetry; summary of the method: as §1
Sequence of Histone deacetylase 2 (Q92769 whole entry): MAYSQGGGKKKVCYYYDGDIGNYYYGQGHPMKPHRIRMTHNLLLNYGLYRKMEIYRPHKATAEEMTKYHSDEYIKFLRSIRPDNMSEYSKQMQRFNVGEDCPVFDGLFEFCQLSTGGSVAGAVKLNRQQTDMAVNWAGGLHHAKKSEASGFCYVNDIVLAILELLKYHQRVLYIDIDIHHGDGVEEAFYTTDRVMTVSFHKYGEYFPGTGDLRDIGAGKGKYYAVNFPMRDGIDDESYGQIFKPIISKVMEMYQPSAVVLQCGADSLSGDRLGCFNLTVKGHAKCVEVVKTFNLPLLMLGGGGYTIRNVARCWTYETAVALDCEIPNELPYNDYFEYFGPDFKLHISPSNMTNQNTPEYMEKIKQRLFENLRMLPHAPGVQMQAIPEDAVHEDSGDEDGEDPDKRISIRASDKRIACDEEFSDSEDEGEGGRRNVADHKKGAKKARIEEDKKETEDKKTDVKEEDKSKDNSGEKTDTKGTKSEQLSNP

Histone deacetylase 3 = Histone deacetylase 3 (Homo sapiens, UniProt O15379); experiment: Inhibition of human HDAC3 by fluorimetry; summary of the method: as §1
Sequence of Histone deacetylase 3 (O15379 whole entry): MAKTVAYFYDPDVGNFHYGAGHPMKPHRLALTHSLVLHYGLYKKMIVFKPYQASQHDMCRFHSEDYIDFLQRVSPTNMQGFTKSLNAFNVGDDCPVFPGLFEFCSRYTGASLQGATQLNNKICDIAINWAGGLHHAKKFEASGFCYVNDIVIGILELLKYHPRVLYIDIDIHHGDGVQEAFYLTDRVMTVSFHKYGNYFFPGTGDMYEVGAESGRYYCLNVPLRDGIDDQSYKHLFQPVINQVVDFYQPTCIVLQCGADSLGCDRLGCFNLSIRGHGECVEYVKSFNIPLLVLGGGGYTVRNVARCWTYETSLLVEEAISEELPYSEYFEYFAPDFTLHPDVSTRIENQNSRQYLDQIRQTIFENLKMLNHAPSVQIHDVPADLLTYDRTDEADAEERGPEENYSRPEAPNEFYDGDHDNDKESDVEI

Histone deacetylase 4 = Histone deacetylase 4 (Homo sapiens, UniProt P56524); experiment: Inhibition of human HDAC4 by fluorimetry; summary of the method: as §1
Sequence of Histone deacetylase 4 (P56524 whole entry): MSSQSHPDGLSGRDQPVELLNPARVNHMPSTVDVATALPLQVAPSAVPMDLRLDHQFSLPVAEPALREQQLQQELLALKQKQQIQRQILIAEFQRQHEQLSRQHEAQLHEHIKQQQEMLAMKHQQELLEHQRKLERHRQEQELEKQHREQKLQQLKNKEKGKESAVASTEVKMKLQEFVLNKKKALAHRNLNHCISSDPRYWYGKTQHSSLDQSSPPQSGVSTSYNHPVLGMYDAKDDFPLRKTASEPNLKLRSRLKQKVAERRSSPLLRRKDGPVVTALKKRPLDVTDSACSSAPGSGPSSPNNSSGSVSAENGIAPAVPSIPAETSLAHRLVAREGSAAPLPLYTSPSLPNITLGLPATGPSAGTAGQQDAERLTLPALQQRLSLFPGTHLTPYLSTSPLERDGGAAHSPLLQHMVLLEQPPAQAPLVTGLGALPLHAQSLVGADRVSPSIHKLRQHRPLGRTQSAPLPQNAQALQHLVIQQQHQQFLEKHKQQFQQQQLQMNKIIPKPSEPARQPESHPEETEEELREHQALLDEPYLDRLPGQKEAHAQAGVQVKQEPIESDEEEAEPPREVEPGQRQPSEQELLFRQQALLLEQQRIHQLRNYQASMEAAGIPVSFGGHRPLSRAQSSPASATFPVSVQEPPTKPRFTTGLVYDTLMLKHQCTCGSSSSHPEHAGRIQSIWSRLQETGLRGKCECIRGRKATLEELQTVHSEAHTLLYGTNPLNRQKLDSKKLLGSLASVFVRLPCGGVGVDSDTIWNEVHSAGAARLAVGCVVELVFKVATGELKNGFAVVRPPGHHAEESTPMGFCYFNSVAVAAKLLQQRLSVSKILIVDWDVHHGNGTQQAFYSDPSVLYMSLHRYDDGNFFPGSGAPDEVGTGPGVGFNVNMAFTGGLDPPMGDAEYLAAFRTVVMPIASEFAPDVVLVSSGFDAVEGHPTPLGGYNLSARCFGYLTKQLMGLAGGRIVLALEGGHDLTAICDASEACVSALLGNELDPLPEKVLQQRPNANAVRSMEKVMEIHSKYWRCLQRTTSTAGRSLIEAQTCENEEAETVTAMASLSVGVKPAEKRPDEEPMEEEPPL

Histone deacetylase 5 = Histone deacetylase 5 (Homo sapiens, UniProt Q9UQL6); experiment: Inhibition of human HDAC5 by fluorimetry; summary of the method: as §1
Sequence of Histone deacetylase 5 (Q9UQL6 whole entry): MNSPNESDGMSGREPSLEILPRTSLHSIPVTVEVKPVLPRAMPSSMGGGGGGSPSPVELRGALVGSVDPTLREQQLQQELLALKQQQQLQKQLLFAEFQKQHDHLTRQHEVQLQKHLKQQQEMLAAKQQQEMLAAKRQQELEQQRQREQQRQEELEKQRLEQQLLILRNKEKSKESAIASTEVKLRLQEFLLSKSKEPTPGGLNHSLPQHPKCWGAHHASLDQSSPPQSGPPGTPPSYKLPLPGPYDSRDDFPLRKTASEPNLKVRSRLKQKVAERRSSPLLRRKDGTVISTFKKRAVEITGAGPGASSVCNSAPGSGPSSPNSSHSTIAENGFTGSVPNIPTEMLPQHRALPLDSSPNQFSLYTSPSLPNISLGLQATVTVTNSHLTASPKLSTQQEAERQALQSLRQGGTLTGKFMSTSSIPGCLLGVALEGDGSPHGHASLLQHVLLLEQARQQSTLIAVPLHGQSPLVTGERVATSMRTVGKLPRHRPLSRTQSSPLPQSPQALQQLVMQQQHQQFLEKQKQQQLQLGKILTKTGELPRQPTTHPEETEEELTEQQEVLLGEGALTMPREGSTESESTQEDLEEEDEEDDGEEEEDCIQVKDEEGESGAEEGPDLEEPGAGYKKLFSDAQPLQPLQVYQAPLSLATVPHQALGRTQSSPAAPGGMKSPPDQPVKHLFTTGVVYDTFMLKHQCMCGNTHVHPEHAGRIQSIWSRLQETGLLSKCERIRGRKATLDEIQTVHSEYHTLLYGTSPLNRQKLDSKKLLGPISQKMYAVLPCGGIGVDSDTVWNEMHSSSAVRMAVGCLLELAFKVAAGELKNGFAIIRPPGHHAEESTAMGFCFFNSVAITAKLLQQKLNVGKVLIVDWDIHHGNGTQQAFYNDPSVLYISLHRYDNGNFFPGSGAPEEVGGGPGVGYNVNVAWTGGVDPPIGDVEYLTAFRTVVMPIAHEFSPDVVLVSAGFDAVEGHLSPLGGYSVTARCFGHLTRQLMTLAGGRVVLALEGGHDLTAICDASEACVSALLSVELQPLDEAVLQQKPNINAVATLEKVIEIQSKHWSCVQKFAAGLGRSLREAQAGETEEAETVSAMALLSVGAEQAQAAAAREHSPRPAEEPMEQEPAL

[1] = biological target: T1, Protein deacetylase HDAC6 (Homo sapiens, UniProt Q9UBN7); experiment: Inhibition of human HDAC6 by fluorimetry; summary of the method: as §1
T1 sequence (Q9UBN7 whole entry): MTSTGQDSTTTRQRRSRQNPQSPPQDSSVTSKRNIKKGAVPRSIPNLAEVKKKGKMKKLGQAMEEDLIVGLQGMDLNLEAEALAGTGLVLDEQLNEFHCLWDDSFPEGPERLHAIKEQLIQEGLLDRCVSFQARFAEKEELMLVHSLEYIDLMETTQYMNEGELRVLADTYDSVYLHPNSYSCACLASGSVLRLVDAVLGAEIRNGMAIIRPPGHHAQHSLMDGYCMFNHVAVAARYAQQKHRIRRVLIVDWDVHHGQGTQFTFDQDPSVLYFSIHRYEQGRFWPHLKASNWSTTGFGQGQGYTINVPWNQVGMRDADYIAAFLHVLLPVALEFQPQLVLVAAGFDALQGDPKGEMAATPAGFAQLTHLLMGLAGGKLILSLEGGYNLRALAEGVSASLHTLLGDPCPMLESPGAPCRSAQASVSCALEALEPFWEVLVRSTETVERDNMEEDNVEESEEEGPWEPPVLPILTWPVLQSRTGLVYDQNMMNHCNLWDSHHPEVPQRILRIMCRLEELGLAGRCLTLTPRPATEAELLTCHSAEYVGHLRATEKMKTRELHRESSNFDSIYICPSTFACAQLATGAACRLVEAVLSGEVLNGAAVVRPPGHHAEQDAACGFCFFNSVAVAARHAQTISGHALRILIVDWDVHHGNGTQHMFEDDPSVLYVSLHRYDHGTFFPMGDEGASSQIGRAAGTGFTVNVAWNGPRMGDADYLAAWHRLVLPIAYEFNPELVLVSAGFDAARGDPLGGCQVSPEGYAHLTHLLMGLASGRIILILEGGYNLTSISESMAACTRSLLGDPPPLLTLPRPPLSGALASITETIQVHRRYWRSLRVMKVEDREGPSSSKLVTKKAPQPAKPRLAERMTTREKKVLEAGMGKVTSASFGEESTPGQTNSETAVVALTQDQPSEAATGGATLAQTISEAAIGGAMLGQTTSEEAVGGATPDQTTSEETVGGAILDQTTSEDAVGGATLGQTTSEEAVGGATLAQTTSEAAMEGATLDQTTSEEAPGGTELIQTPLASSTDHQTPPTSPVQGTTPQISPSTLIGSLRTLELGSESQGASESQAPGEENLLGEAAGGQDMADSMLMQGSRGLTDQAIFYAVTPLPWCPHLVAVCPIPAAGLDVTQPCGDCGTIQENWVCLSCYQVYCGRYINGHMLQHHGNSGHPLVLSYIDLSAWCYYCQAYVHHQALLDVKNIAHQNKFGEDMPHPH

Histone deacetylase 8 = biological target: T2, Histone deacetylase 8 (Homo sapiens, UniProt Q9BY41); experiment: Inhibition of human HDAC8 by fluorimetry; summary of the method: as §1
T2 sequence (Q9BY41 whole entry): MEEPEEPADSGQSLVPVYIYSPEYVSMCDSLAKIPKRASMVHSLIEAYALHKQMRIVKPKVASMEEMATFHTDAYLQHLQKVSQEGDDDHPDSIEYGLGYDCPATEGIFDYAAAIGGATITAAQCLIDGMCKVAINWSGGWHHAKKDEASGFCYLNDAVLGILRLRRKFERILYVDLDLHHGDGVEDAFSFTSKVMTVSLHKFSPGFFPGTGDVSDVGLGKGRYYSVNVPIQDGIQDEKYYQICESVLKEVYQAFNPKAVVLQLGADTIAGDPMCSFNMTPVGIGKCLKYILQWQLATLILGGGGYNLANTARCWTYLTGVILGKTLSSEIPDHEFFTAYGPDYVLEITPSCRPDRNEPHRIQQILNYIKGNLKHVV

Histone deacetylase 9 = Histone deacetylase 9 (Homo sapiens, UniProt Q9UKV0); experiment: Inhibition of human HDAC9 by fluorimetry; summary of the method: as §1
Sequence of Histone deacetylase 9 (Q9UKV0 whole entry): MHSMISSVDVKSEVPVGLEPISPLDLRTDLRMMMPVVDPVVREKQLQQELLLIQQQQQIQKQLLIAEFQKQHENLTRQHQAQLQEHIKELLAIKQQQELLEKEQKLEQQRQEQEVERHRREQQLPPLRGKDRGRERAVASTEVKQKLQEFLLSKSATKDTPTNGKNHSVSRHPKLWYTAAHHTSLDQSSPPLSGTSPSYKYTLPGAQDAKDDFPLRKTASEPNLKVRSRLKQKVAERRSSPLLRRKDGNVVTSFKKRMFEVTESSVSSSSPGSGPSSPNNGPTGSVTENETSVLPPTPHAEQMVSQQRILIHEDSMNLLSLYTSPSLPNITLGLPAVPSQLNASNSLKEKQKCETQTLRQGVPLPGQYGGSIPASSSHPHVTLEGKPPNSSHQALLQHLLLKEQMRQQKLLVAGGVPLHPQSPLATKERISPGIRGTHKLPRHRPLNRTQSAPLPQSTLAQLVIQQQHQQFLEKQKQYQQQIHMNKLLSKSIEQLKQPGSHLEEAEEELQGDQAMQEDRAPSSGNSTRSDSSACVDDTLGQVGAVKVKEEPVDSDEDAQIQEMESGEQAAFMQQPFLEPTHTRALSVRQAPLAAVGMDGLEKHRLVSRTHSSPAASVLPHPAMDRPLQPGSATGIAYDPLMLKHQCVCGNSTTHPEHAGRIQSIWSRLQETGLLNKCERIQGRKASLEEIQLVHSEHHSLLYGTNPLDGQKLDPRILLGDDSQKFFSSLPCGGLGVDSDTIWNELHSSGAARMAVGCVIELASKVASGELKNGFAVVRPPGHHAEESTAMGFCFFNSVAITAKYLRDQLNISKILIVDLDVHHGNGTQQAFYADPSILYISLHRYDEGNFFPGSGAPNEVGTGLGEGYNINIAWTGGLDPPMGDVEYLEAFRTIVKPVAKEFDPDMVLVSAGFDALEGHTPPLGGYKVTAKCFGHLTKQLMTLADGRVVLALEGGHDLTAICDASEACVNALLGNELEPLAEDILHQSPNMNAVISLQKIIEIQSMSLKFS

[2] = biological target: T3, Polyamine deacetylase HDAC10 (Homo sapiens, UniProt Q969S8); experiment: Inhibition of human HDAC10 by fluorimetry; summary of the method: as §1
T3 sequence (Q969S8 whole entry): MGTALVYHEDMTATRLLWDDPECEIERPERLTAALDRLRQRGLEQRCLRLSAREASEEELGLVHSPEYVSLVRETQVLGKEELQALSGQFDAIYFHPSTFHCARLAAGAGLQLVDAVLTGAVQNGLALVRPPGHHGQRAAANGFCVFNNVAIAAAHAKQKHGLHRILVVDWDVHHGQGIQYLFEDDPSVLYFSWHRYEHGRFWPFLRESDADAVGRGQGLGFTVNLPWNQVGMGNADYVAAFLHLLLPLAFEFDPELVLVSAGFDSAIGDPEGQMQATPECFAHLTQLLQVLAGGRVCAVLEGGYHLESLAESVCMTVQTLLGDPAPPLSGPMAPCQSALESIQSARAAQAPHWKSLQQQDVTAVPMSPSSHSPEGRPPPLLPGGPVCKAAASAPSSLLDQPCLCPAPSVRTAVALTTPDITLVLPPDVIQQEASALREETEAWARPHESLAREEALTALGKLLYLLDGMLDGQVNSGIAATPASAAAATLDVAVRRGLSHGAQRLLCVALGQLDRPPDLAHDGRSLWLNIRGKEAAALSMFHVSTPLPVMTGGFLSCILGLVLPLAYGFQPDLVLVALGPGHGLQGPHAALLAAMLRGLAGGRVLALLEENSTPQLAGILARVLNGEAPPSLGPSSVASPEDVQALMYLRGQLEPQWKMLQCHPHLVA

Compound | IC50 (NCI-H460) [nM] | IC50 (HCT-116) [nM] | IC50 (Histone deacetylase 1) [nM] | IC50 (Histone deacetylase 2) [nM] | IC50 (Histone deacetylase 3) [nM] | IC50 (Histone deacetylase 4) [nM] | IC50 (Histone deacetylase 5) [nM] | IC50 [1] [nM] | IC50 (Histone deacetylase 8) [nM] | IC50 (Histone deacetylase 9) [nM] | IC50 [2] [nM]
O=C(CCCCCC(c1c[nH]c2cccc(F)c12)c1c[nH]c2cccc(F)c12)NO | 700 | 400 |  |  |  |  |  |  |  |  | 
Cn1cc(C(CCCCCC(=O)NO)c2cn(C)c3ccccc23)c2ccccc21 | 8800 | 6600 |  |  |  |  |  |  |  |  | 
Cc1[nH]c2ccccc2c1C(c1ccc(/C=C/C(=O)NO)cc1)c1c(C)[nH]c2ccccc12 | > 20000 | > 20000 |  |  |  |  |  |  |  |  | 
O=C(CCCCCc1c[nH]c2ccccc12)NO | 22000 | 15000 |  |  |  |  |  |  |  |  | 
O=C(CCCC(c1c[nH]c2ccccc12)c1c[nH]c2ccccc12)NO | > 20000 | > 20000 |  |  |  |  |  |  |  |  | 
O=C(CCC(c1c[nH]c2ccccc12)c1c[nH]c2ccccc12)NO | > 20000 | > 20000 |  |  |  |  |  |  |  |  | 
O=C(CCCCC(c1c[nH]c2ccccc12)c1c[nH]c2ccccc12)NO | 5200 | 5800 |  |  |  |  |  |  |  |  | 
COc1cccc2c(C(CCCCCC(=O)NO)c3c[nH]c4c(OC)cccc34)c[nH]c12 | 550 | 410 | 83 | 440 | 23 | 220 | 311 | 2.6 | 180 | 340 | 240
O=C(CCCCCC(c1c[nH]c2ccc([N+](=O)[O-])cc12)c1c[nH]c2ccc([N+](=O)[O-])cc12)NO | 3200 | 1200 | 140 | 590 | 18 | 220 | 140 | 20 | 600 | 150 | 250
